From ChEMBL document CHEMBL1955742, “Synthesis and SAR studies of phenanthroindolizidine and phenanthroquinolizidine alkaloids as potent anti-tumor agents” (2012)

Tests used:
Format in all cases: functional
A549 [1] = test: Antiproliferative activity against human A549 cells after 72 hrs by MTT assay
Procedure, shortened: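 A549 human lung adenocarcinoma epithelial cells were seeded and grown for 24 h, then exposed to compounds for a further 72 h. Proliferation was read by MTT, as assigned in the table footnote. GI50 was calculated by the Logit method from at least three independent experiments.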

HL-60 [2] = test: Antiproliferative activity against human HL60 cells after 72 hrs by SRB assay
Procedure, shortened: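 HL60 human promyelocytic leukemia cells were seeded and grown for 24 h, then given compounds and cultured for another 72 h. Read-out was SRB, per the table footnote. GI50 was obtained by the Logit method from three or more independent experiments.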

HL-60 [3] = test: Antiproliferative activity against human HL60 cells at 10^-7 mol/L after 72 hrs by SRB assay; details: HL-60, 72 h
A549 [4] = test: Antiproliferative activity against human A549 cells at 10^-7 mol/L after 72 hrs by MTT assay; details: A549, 72 h
A549 [5] = test: Antiproliferative activity against human A549 cells at 10^-6 mol/L after 72 hrs by MTT assay; details: A549, 72 h
HL-60 [6] = test: Antiproliferative activity against human HL60 cells at 10^-8 mol/L after 72 hrs by SRB assay; details: HL-60, 72 h
HL-60 [7] = test: Antiproliferative activity against human HL60 cells at 10^-6 mol/L after 72 hrs by SRB assay; details: HL-60, 72 h
A549 [8] = test: Antiproliferative activity against human A549 cells at 10^-8 mol/L after 72 hrs by MTT assay; details: A549, 72 h

| Structure (SMILES) | GI50 (A549 [1]; Homo sapiens, A549, 72 h) [µM] | GI50 (HL-60 [2]; Homo sapiens, HL-60, 72 h) [µM] | inhibition at 0.1 µM (HL-60 [3]) [%] | inhibition at 0.1 µM (A549 [4]) [%] | inhibition at 1 µM (A549 [5]) [%] | inhibition at 0.01 µM (HL-60 [6]) [%] | inhibition at 1 µM (HL-60 [7]) [%] | inhibition at 0.01 µM (A549 [8]) [%] | GI50 (A549 [1]) [µM] | GI50 (HL-60 [2]) [µM] |
| --- | --- | --- | --- | --- | --- | --- | --- | --- | --- | --- |
| COc1ccc2c3c(c4cc(OC)c(OC)cc4c2c1)CN1CCC[C@H]1[C@H]3NC(=O)C(C)(C)C | > 10 | > 10 |  |  |  |  |  |  |  |  |
| COc1ccc2c3c(c4cc(OC)c(OC)cc4c2c1)CN1CCC[C@H]1[C@H]3O | 0.03 | < 0.001 |  |  |  |  |  |  |  |  |
| COc1cc2c3c(c4cc(OC)c(OC)cc4c2cc1OC)CN1CCC[C@@H]1C3 [TYLOPHORINE] | 0.5 | 0.1 |  |  |  |  |  |  |  |  |
| COc1cc2c3c(c4cc5c(cc4c2cc1OC)OCCO5)CN1CCCC1C3 (racemic) | 0.97 |  | 52.2 | 78.9 | 85.6 | 16 | 84.4 | 2.1 |  |  |
| COc1ccc2c3c(c4cc(OC)c(OC)cc4c2c1)[C@@H](O)[C@H]1CCCCN1C3 | 0.02 | < 0.001 |  |  |  |  |  |  |  |  |
| COc1cc2c3c(c4ccc(O)cc4c2cc1OC)CN1CCC[C@H]1C3 | 0.04 | 0.1 | 76.1 | 71.3 | 85.9 | 37.4 | 85.8 | 21.9 |  |  |
| COc1ccc2c3c(c4cc(OC)c(OC)cc4c2c1)[C@H](NC(C)=O)[C@@H]1CCCN1C3 | 0.05 | 0.05 |  |  |  |  |  |  |  |  |
| COc1ccc2c3c(c4cc(OC)c(OC)cc4c2c1)C[C@H]1CCCCN1C3 [CRYPTOPLEURINE] | < 0.001 | < 0.001 |  |  |  |  |  |  |  |  |
| COc1cc2c3c(c4cc(OC)c(OC)cc4c2cc1OC)CN1CCC[C@H]1C3 [(S)-TYLOPHORINE] | 0.7 | 0.01 |  |  |  |  |  |  |  |  |
| COc1ccc2c3c(c4cc(OC)c(OC)cc4c2c1)C[C@@H]1CCCCN1C3 |  |  |  |  |  |  |  |  | < 0.001 | < 0.001 |
| COc1cc2c3c(c4cc(OC)c(OC)cc4c2cc1OC)[C@@H](O)[C@H]1CCCCN1C3 | 0.07 | < 0.001 |  |  |  |  |  |  |  |  |
| COc1cc2c3c(c4cc5c(cc4c2cc1OC)OCO5)CN1CCCC1C3 (racemic) |  |  | 56.4 | 51.6 | 80.9 | 14.8 | 88.4 | 16.9 |  |  |
| COc1cc2c3c(c4cc(OC)c(OC)cc4c2cc1OC)[C@H](O)[C@H]1CCCN1C3 |  |  | 16.1 | 5.6 | 17.9 | 12.1 | 27 | 5 |  |  |
| COc1cc2c3c(c4ccc(O)cc4c2cc1OC)CN1CCC[C@@H]1C3 | < 0.001 | < 0.001 | 87.1 | 92.3 | 94.8 | 86.5 | 89.7 | 86 |  |  |
| COc1ccc2c3c(c4cc(OC)c(OC)cc4c2c1)CN1CCC[C@@H]1[C@@H]3O | 3.7 | 0.3 |  |  |  |  |  |  |  |  |
| COc1ccc2c3c(c4cc(OC)c(OC)cc4c2c1)C[C@H]1CCCN1C3 [(-)-ANTOFINE] | 0.01 | < 0.001 |  |  |  |  |  |  |  |  |
| COc1cc2c3c(c4cc5c(cc4c2cc1OC)OCO5)CC1CCCN1C3 (racemic) |  |  | 9.4 | 22.4 | 70.3 | 11.7 | 62.9 | 15.9 |  |  |
| COc1ccc2c3c(c4cc(OC)c(OC)cc4c2c1)[C@@H](O)[C@H]1CCCN1C3 | > 10 | > 10 |  |  |  |  |  |  |  |  |
| COc1ccc2c3c(c4cc(OC)c(OC)cc4c2c1)C[C@@H]1CCCN1C3 [HYPOESTESTATIN 1] | 0.3 | 0.2 |  |  |  |  |  |  |  |  |
| COc1cc2c3c(c4cc(OC)c(OC)cc4c2cc1OC)CN1CCCC[C@H]1C3 | 0.06 | < 0.001 |  |  |  |  |  |  |  |  |
| COc1cc2c3c(c4cc(OC)c(OC)cc4c2cc1OC)[C@H](O)[C@@H]1CCCN1C3 | 0.67 |  | 59.5 | 55 | 80.9 | 34.5 | 85 | 17.1 |  |  |
| COc1ccc2c3c(c4cc(OC)c(OC)cc4c2c1)CN1CCC[C@@H]1C3 | 0.7 | 0.3 |  |  |  |  |  |  |  |  |
